# Assay results: ChEMBL document CHEMBL3351359, “Design and synthesis of novel 2,4-diaryl-5H-indeno[1,2-b]pyridine derivatives, and their evaluation of topoisomerase inhibitory activity and cytotoxicity” (Bioorg Med Chem, 2015)
# Columns and labels:
# [1] = target: T1, DNA topoisomerase 1 (Homo sapiens) (UniProt P11387); assay: Inhibition of human recombinant topoisomerase-1 assessed as conversion of super-coiled plasmid DNA pBR322 to relaxed DNA at 100 uM after 30 mins by ethidium bromide staining-based agarose gel electrophoresis relative to camptothecin
# T1 sequence (whole entry): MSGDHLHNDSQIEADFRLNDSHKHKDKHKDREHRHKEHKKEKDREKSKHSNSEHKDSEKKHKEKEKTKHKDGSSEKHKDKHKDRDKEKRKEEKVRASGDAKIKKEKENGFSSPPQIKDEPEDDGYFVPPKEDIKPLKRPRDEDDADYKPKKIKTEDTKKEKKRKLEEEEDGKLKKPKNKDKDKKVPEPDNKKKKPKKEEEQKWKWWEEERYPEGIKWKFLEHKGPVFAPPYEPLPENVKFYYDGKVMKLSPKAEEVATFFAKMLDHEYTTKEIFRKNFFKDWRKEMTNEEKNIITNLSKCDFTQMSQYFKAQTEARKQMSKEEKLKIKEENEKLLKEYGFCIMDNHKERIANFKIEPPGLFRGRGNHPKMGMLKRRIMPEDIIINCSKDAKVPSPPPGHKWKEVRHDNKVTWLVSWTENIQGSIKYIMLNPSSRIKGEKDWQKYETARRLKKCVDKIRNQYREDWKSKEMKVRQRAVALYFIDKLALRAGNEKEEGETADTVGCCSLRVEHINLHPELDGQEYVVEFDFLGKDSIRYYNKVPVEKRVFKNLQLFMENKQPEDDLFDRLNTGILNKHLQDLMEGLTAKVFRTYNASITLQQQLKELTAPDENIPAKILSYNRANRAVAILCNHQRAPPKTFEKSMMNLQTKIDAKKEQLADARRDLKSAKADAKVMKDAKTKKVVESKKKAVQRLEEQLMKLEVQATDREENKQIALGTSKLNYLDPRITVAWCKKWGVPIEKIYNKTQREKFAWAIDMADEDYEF
# [2] = target: DNA topoisomerase 2-alpha (Homo sapiens) (UniProt P11388); assay: Inhibition of human recombinant topoisomerase-2 alpha assessed as conversion of super-coiled plasmid DNA pBR322 to relaxed DNA at 100 uM after 30 mins by ethidium bromide staining-based agarose gel electrophoresis relative to etoposide
# MCF7 = assay: Cytotoxicity against human MCF7 cells after 2 days by CCK-8 assay; assay type: functional, cell-based; settings: MCF7, 48 h
# Outline: (§1)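 Cells seeded at 2~4 × 10^4 per well, grown overnight in medium with 10% FBS at 37 °C, 5% CO2. On day 2, after 4 h FBS starvation, medium replaced with medium containing graded compound concentrations. On day 4, CCK-8 added for 4 h, then absorbance read at 450 nm. IC50 from four-parameter logistic fit. Mean ± S.D. of three experiments, each run in triplicate.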
# [3] = Cytotoxicity against human HCT15 cells after 2 days by CCK-8 assay; assay type: functional, cell-based; settings: HCT-15, 48 h; outline: as §1
# DU-145 = assay: Cytotoxicity against human DU145 cells after 2 days by CCK-8 assay; assay type: functional, cell-based; settings: DU-145, 48 h; outline: as §1
# HeLa = assay: Cytotoxicity against human HeLa cells after 2 days by CCK-8 assay; assay type: functional, cell-based; settings: 48 h; outline: as §1
# [4] = target: DNA topoisomerase 2-alpha (Homo sapiens) (UniProt P11388); assay: Inhibition of human recombinant topoisomerase-2 alpha assessed as conversion of super-coiled plasmid DNA pBR322 to relaxed DNA at 100 uM after 30 mins by ethidium bromide staining-based agarose gel electrophoresis (reference value: 87.8%)
# Outline: (§2)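 Supercoiled pBR322 (200 ng) incubated with 1 unit human topo IIα, with or without compound, for 30 min at 30 °C. Buffer: 10 mM Tris-HCl pH 7.9, 50 mM NaCl, 5 mM MgCl2, 1 mM EDTA, 1 mM ATP, 15 μg/mL BSA. Stopped with EDTA. Run on 1% agarose in TAE at 25 V for 4 h, stained with ethidium bromide, supercoiled DNA quantified under UV.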
# [5] = target: T1, DNA topoisomerase 1 (Homo sapiens); assay: Inhibition of human recombinant topoisomerase-1 assessed as conversion of super-coiled plasmid DNA pBR322 to relaxed DNA at 100 uM after 30 mins by ethidium bromide staining-based agarose gel electrophoresis (reference value: 62.9%)
# Outline: (§3)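 Relaxation of supercoiled pBR322 (100 ng) by 0.4 units recombinant human topo I, with or without compound (20 mM DMSO stocks), for 30 min at 37 °C. Buffer: 10 mM Tris-HCl pH 7.9, 150 mM NaCl, 0.1% BSA, 1 mM spermidine, 5% glycerol. Stopped with sarcosyl. Run on 1% agarose in TAE at 15 V for 7 h, stained with ethidium bromide, bands quantified under UV.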
# [6] = target: T1, DNA topoisomerase 1 (Homo sapiens); assay: Inhibition of human recombinant topoisomerase-1 assessed as conversion of super-coiled plasmid DNA pBR322 to relaxed DNA at 100 uM after 30 mins by ethidium bromide staining-based agarose gel electrophoresis (reference value: 45.2%); outline: as §3
# [7] = target: DNA topoisomerase 2-alpha (Homo sapiens) (UniProt P11388); assay: Inhibition of human recombinant topoisomerase-2 alpha assessed as conversion of super-coiled plasmid DNA pBR322 to relaxed DNA at 100 uM after 30 mins by ethidium bromide staining-based agarose gel electrophoresis (reference value: 32.4%); outline: as §2
# [8] = target: DNA topoisomerase 2-alpha (Homo sapiens) (UniProt P11388); assay: Inhibition of human recombinant topoisomerase-2 alpha assessed as conversion of super-coiled plasmid DNA pBR322 to relaxed DNA at 20 uM after 30 mins by ethidium bromide staining-based agarose gel electrophoresis (reference value: 46.7%); outline: as §2
# Sequence of DNA topoisomerase 2-alpha (Homo sapiens) (P11388 whole entry): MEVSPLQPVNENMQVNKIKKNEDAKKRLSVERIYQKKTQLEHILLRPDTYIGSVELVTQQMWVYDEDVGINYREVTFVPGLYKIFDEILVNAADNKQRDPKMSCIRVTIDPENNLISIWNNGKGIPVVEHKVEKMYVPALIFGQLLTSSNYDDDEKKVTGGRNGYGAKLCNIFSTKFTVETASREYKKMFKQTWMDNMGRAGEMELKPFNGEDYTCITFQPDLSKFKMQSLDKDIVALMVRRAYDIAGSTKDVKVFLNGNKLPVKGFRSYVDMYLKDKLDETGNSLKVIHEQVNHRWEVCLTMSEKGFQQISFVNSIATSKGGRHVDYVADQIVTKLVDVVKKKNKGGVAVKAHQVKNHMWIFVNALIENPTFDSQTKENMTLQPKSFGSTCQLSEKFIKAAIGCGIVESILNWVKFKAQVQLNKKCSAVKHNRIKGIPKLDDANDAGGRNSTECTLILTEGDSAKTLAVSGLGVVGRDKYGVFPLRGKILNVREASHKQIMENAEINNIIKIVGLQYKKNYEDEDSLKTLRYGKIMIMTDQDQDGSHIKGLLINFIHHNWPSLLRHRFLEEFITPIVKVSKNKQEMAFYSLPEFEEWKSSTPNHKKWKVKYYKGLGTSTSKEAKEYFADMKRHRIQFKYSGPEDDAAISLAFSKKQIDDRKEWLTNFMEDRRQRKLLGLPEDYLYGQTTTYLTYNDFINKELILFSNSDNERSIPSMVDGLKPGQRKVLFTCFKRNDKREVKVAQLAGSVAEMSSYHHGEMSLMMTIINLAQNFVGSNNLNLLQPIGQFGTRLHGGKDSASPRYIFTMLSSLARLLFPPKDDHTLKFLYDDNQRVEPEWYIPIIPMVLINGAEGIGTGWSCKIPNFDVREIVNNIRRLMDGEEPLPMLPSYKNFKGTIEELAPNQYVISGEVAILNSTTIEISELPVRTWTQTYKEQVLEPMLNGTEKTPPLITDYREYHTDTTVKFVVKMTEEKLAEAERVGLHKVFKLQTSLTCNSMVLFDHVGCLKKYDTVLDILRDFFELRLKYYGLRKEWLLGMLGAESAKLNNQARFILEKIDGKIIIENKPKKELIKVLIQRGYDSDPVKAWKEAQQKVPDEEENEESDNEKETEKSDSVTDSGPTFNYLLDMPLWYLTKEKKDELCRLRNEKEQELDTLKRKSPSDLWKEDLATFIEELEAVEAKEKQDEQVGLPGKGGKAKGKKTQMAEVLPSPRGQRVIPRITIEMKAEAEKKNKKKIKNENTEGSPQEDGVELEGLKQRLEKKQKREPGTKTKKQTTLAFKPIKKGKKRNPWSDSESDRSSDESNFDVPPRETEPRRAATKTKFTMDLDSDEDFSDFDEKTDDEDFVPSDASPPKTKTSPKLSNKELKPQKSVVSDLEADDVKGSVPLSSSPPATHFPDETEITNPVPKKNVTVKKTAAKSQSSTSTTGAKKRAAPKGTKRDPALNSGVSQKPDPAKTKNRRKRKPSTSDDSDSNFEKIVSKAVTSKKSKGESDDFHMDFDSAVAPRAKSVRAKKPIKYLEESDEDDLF
smiles,measurement,setting,value
c1ccc(-c2cc(-c3cccnc3)c3c(n2)-c2ccsc2CC3)cc1,Ratio,[1],1.15
same,Ratio,[2],< 0.2
c1coc(-c2cc(-c3ccoc3)c3c(n2)-c2ccccc2OC3)c1,Ratio,[1],1.2
same,Ratio,[2],0.89
CC[C@@]1(O)C(=O)OCc2c1cc1n(c2=O)Cc2cc3ccccc3nc2-1 [CAMPTOTHECIN],IC50,MCF7,0.08 µM
same,IC50,[3],0.26 µM
same,IC50,DU-145,0.11 µM
c1coc(-c2cc(-c3ccco3)c3oc4ccccc4c3n2)c1,fold change (FC),[1],0.6
same,Ratio,[2],1.11
COc1cc([C@@H]2c3cc4c(cc3[C@@H](O[C@@H]3O[C@@H]5CO[C@@H](C)O[C@H]5[C@H](O)[C@H]3O)[C@H]3COC(=O)[C@H]23)OCO4)cc(OC)c1O [ETOPOSIDE],IC50,MCF7,0.73 µM
same,IC50,[3],1.1 µM
same,IC50,HeLa,1.26 µM
c1ccc(-c2cc(-c3ccsc3)c3c(n2)-c2ccccc2C3)nc1,inhibition,[4],15%
same,inhibition,[5],1.1%
c1ccc(-c2cc(-c3ccccn3)nc3c2oc2ccccc23)cc1,Ratio,[1],1.15
same,Ratio,[2],< 0.2
c1coc(-c2cc(-c3cccs3)nc3c2CCc2ccccc2-3)c1,Ratio,[1],0.97
same,Ratio,[2],< 0.2
c1ccc(-c2cc(-c3ccco3)nc3c2oc2ccccc23)cc1,Ratio,[1],< 0.2
same,Ratio,[2],1.11
c1ccc(-c2cc(-c3ccco3)c3oc4ccccc4c3n2)cc1,fold change (FC),[1],< 0.2
same,Ratio,[2],1.24
c1csc(-c2cc(-c3cccs3)c3c(n2)-c2ccccc2C3)c1,IC50,MCF7,> 50 µM
same,inhibition,[4],9.8%
same,IC50,[3],> 50 µM
same,IC50,DU-145,> 50 µM
same,inhibition,[5],4.7%
c1ccc(-c2cc(-c3ccoc3)c3c(n2)-c2ccccc2C3)nc1,inhibition,[6],8.6%
same,inhibition,[7],17.5%
c1ccc(-c2cc(-c3cccs3)nc3c2Cc2ccccc2-3)cc1,IC50,MCF7,> 50 µM
same,inhibition,[4],56%
same,IC50,[3],> 50 µM
same,inhibition,[8],0%
same,IC50,DU-145,> 50 µM
same,inhibition,[5],5.8%
c1ccc(-c2cc(-c3ccsc3)nc3c2Cc2ccccc2-3)nc1,IC50,MCF7,> 50 µM
same,inhibition,[4],3.2%
same,IC50,[3],> 50 µM
same,IC50,DU-145,> 50 µM
same,inhibition,[5],3.5%
c1cncc(-c2cc(-c3ccoc3)c3c(n2)-c2ncccc2CC3)c1,Ratio,[1],1.36
same,Ratio,[2],< 0.2
COc1cccc2c1C(=O)c1c(O)c3c(c(O)c1C2=O)C[C@@](O)(C(=O)CO)C[C@@H]3O[C@H]1C[C@H](N)[C@H](O)[C@H](C)O1 [DOXORUBICIN],IC50,MCF7,0.4 µM
same,IC50,[3],1.08 µM
c1ccc(-c2cc(-c3cccnc3)nc3c2COc2ccccc2-3)nc1,Ratio,[1],1.58
same,Ratio,[2],< 0.2
c1ccc(-c2cc(-c3ccco3)c3c(n2)-c2ncccc2CC3)nc1,Ratio,[1],1.25
same,Ratio,[2],< 0.2
c1ccc(-c2cc(-c3ccco3)c3c(n2)-c2ccccc2C3)nc1,inhibition,[6],0.6%
same,inhibition,[7],17.7%
c1ccc2c(c1)OCc1c(-c3ccsc3)cc(-c3ccsc3)nc1-2,Ratio,[1],1.42
same,Ratio,[2],0.9
c1ccc(-c2cc(-c3ccccn3)c3c(n2)-c2ccccc2C3)nc1,inhibition,[6],6.2%
same,inhibition,[7],10.2%
c1ccc(-c2cc(-c3cccs3)nc3c2Cc2ccccc2-3)nc1,IC50,MCF7,43.3 µM
same,inhibition,[4],18.1%
same,IC50,[3],9.63 µM
same,IC50,DU-145,> 50 µM
same,inhibition,[5],4.5%
c1csc(-c2cc(-c3ccoc3)c3c(n2)-c2ccccc2CC3)c1,Ratio,[1],0.53
same,Ratio,[2],< 0.2
c1cncc(-c2cc(-c3ccncc3)c3c(n2)-c2ccsc2CC3)c1,Ratio,[1],0.49
same,Ratio,[2],< 0.2
c1ccc(-c2cc(-c3ccsc3)nc3c2COc2ccccc2-3)cc1,Ratio,[1],1.67
same,Ratio,[2],1.13
c1csc(-c2cc(-c3ccsc3)nc3c2Cc2ccccc2-3)c1,IC50,MCF7,> 50 µM
same,inhibition,[4],17.8%
same,IC50,[3],> 50 µM
same,IC50,DU-145,> 50 µM
same,inhibition,[5],4.1%
c1ccc(-c2cc(-c3ccccn3)nc3c2Cc2ccccc2-3)cc1,inhibition,[6],0%
same,inhibition,[7],12.3%
